Screening data deposited in PubChem by several laboratories.
Cl transport mod – KCC2 cotransporter modulators, thallium flux, primary screen, cell-based, HEK293 KCC2, FluoZin-2 fluorescence, MLSMR; Solute carrier family 12 member 5 (Homo sapiens), Q9H2X9; KCC2 cells, thallium flux FluoZin-2 fluorescence; B-score of Tl+ flux slope (higher = more flux/activation; lower = inhibition) at 10 µM; 190,000 tested, 2.2% active; AID 1456, 2008;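 active = thallium flux slope and its plate-corrected score both differing from the plate sample mean at a set confidence after two filtering rounds, in either direction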;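 note: slope of fluorescence scaled to starting intensity during 10 to 20 s after thallium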
Target sequence (Q9H2X9 whole entry, looked up): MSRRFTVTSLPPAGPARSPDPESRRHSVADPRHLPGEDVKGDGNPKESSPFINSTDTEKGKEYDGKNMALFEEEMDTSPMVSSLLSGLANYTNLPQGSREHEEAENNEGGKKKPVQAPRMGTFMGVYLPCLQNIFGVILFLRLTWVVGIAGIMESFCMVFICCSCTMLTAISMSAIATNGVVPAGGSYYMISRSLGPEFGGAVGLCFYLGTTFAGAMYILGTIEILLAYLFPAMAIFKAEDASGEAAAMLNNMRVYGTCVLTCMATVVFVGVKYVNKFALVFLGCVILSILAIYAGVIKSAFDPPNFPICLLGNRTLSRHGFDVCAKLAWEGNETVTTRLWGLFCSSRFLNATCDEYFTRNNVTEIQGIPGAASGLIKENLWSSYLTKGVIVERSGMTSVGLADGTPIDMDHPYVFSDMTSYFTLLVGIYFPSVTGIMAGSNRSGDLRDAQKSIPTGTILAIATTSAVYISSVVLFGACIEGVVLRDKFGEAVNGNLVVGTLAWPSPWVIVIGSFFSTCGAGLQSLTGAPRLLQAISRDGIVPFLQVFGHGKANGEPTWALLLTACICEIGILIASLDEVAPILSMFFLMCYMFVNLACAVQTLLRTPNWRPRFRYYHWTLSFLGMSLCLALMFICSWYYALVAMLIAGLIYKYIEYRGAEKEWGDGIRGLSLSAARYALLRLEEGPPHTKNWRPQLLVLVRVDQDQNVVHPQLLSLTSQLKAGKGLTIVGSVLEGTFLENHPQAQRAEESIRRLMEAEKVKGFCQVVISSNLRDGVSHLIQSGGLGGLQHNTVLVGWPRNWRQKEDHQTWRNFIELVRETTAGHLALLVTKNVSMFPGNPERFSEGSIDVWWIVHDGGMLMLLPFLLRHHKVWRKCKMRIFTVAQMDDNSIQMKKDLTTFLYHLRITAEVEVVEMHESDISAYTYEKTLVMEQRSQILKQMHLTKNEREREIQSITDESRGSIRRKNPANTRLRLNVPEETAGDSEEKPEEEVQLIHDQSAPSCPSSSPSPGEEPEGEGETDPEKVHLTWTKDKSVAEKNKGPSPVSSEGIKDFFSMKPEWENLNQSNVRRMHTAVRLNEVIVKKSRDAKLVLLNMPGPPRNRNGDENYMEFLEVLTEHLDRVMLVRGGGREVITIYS
NPY-Y1 antag – NPY-Y1 receptor antagonists, primary screen, cell-based; Neuropeptide Y receptor type 1 (Homo sapiens), P25929; HEK293-CNG Y1 cells, membrane potential fluorescence; NPY at EC95, then isoproterenol; inhibition, % at 3.6 µM; 200,000 tested, 1% active; AID 1040, 2008;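 active = inhibition above the campaign mean inhibition of all tested compounds plus 3 SD, cut at about 20% in these data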;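 note: 0% = DMSO wells given NPY plus isoproterenol and 100% = isoproterenol alone without NPY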
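Test system: HEK293 cells co-expressing NPY Y1 receptor and cyclic-nucleotide gated channel; Also added: NPY (25 nM), isoproterenol (1 µM), Ro 20-1724 (25 µM); Compound dosing: one concentration, 3.6 µM, in 0.4% DMSO; Timing: dye 3 h, compound 60 min room temperature, stimulation 45 min; Technique: Membrane-potential fluorescent dye readout.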
NPY-Y1 PAM-ag – NPY-Y1 receptor potentiators or agonists, primary screen, cell-based; Neuropeptide Y receptor type 1 (Homo sapiens), P25929; NPY-Y1 expressing cells, potentiator/agonist activation; activation, % at 3.6 µM; 220,000 tested, 0.37% active; AID 1304, 2008; in the data active = activation above about 33%, passing the limit was not always enough;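 note: cells stimulated with NPY at EC10 then isoproterenol at EC100; 0% = low agonist plus stimulus and 100% = saturating agonist plus stimulus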
Furin inhibitor – human furin inhibitors, primary screen, biochemical, fluorescence intensity; purified furin, fluorogenic substrate cleavage; inhibition, % at 20 µM or 30 µM; 220,000 tested, 0.061% active; P09958; AID 463115, 2010; in the data active = inhibition above about 25%
NPY2 pot ag – NPY-Y2 potentiators or agonists, primary screen, cell-based; 220,000 tested, 0.45% active; AID 1359, 2008; activation, % at 3.6 µM; cells expressing NPY-Y2, potentiator/agonist read-out; Neuropeptide Y receptor type 2 (Homo sapiens), P49146; in the data active = activation above about 27%;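 note: cells stimulated with NPY near EC25 plus isoproterenol at EC100; 0% = vehicle plus submaximal agonist and 100% = vehicle plus saturating agonist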
NPY-Y2 antag – NPY-Y2 receptor antagonists, primary screen, cell-based; 140,000 tested, 0.99% active; inhibition, % at 2.7 µM; NPY-Y2 expressing cells, antagonist mode; in the data active = inhibition above about 17%;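 note: 0% = vehicle with agonist challenge and 100% = reference antagonist with challenge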
KCC2 sec1 – KCC2 modulators in sodium-free buffer, confirmation, cell-based, HEK293 KCC2, thallium flux, secondary assay; shares compounds with Cl transport mod; FluoZin2 fluorescence; stronger effect = higher value; normalised thallium flux (F/F0 slope) at 10 µM; 3,700 tested, 15% active;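 active = thallium flux slope above the same plate's solvent-only control mean plus 3 SD; inconclusive = the two replicate wells disagree; inactive = no significant difference from solvent-only control wells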
KCC2 bumet counter – thallium flux persisting under bumetanide in KCC2 cells, confirmation, counter-screen for KCC2 modulator project, cell-based, HEK293 KCC2, FluoZin2, secondary assay 3 | HEK293-KCC2 + bumetanide/ouabain; stronger effect = higher value | AID 1714, 2009 | normalized thallium flux at 10 µM | 3,700 tested, 49% active | shares compounds with Cl transport mod;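 active = thallium entry rate above the same plate's blocked-transporter control wells by more than 3 SD; inconclusive = the two repeat wells disagree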;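 note: raw slope of fluorescence over initial fluorescence between 10 and 20 s after thallium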
KCC2 secondary2 – KCC2 modulators without ouabain present, confirmation, cell-based, HEK293 KCC2, thallium flux, FluoZin2, secondary assay 2; shares compounds with Cl transport mod; thallium flux FluoZin2 fluorescence; actives lie on both sides; F/F0 rise rate, 10–20 s post-thallium; normalized thallium flux at 10 µM; 3,700 tested, 23% active; AID 1715, 2009;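 active = thallium flux slope more than 3 SD above or below the plate's solvent-only control mean, mostly below; inconclusive = the two repeat wells disagreed; inactive = no significant shift from solvent-only controls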;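 note: raw slope with 0.1% DMSO as baseline and bumetanide as block control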
HEK counter1 – thallium flux modulation in parental HEK cells, confirmation, counter-screen for KCC2 modulator project, cell-based, counterscreen 1; shares compounds with Cl transport mod; HEK293 parental cells, thallium flux FluoZin2, ouabain; baseline-ratio fluorescence slope, 10–20 s after thallium; thallium flux rate (normalised fluorescence) at 10 µM; 3,700 tested, 46% active;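 active = thallium flux rate significantly above the same plate's solvent-only control wells, beyond their mean plus 3 SD; inconclusive = the two replicate wells gave conflicting results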
KCC2 ouabain – KCC2 inhibitors and activators, ouabain retest, confirmation, HEK-KCC2 cells. HEK293-KCC2, thallium flux FluoZin2 fluorescence; bidirectional: low = inhibitor, high = activator. 3,700 tested, 48% active. raw Tl+ flux slope (below DMSO = inhibition, above = activation) at 10 µM. shares compounds with Cl transport mod. AID 1717, 2009;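 active = thallium flux slope beyond 3 SD from same-plate DMSO control mean in most replicates, usually higher, sometimes lower; inconclusive = repeat tests gave conflicting results; inactive = no significant difference from controls in most replicates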;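 note: slope of initial-normalized fluorescence between seconds 10 and 20 after thallium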
HEK293 Tl flux2 – native HEK Tl+ uptake effects, second counter-screen – HEK cells, counterscreen 2, counter-screen for KCC2 modulator project, confirmation. shares compounds with Cl transport mod. HEK293 parental, thallium flux FluoZin-2 fluorescence slope. thallium flux slope at 10 µM. 3,700 tested, 33% active. AID 1718, 2009;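 active = thallium flux slope above the same plate's solvent-control mean plus 3 SD in both duplicate wells; inconclusive = duplicate wells that disagreed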;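 note: run without ouabain in cells lacking the KCC2 cotransporter; slope of fluorescence scaled to its starting value between 10 and 20 s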
The depositor's hits bear a star; ? = inconclusive; · = not tested or not shown. Hits are enriched below; roughly 3.7% of the tested compounds scored in any of these assays.

SMILES	Cl transport mod	NPY-Y1 antag	NPY-Y1 PAM-ag	Furin inhibitor	NPY2 pot ag	NPY-Y2 antag	KCC2 sec1	KCC2 bumet counter	KCC2 secondary2	HEK counter1	KCC2 ouabain	HEK293 Tl flux2
CS(=O)(=O)N1CCC(C(=O)Nc2cc(Cl)cc(Cl)c2)CC1	0.6	0	3	-25	-7	·	·	·	·	·	·	·
CC(C)(C)OC(=O)[C@H](Cc1ccccc1)NC(=O)c1nc[nH]c1C(=O)N[C@@H](Cc1ccccc1)C(=O)OC(C)(C)C	3.4*	·	·	-13	·	·	0.0058	0.004	0.032	0.0072	0.019	0.0092
Cc1ccc(-c2csc(NC(=O)CCNC(=O)c3ccco3)n2)cc1	-2.2	-1	-6	-26	-2	·	·	·	·	·	·	·
O=C(NCCN1CCC(Cc2ccccc2)CC1)C1CCCN(S(=O)(=O)c2cnc[nH]2)C1 (stereo unspecified)	-4*	4	-8	-12	-13	1	0.0059	0.0049	0.029	0.0074	0.019	0.0093
O=C(NC(=S)Nc1ccccc1N1CCCCC1)c1ccccc1	12*	11	2	-9	0	·	0.0064	0.023*	0.034	0.011*	0.028*	?
S=c1[nH]nc(-c2ccco2)n1/N=C/C(Cl)=C/c1ccccc1	34*	·	-7	-23	-19	·	0.016*	0.14*	0.038	0.029*	0.067*	0.015*
CC(C)NC(=S)N=Nc1c(O)[nH]c2ccc(C(C)C)cc12	4.1*	-7	7	0	13	-1	0.0079	0.013*	0.032	0.015*	?	0.014*
O=C1/C(=C/c2ccc(Cl)cc2)NC(=S)N1Cc1cccnc1	5.2*	-8	8	-16	6	·	0.007	0.0088*	0.035	0.01*	0.021	0.011
CCC(=O)Nc1cccc(-c2nc3ccccc3o2)c1	-0.22	9	20	6	4	2	·	·	·	·	·	·
O=C(C[n+]1ccc(/C=N/O)cc1)N(Cc1ccccc1)Cc1ccccc1	1.1	-5	-4	-21	8	·	·	·	·	·	·	·
ON/C=N/C(=S)Nc1ncc(C(F)(F)F)cc1Cl	25*	-6	-1	-24	11	·	0.008	0.052*	0.058*	0.048*	0.052*	?
CC(C)Cc1cc(CN2CCC(CO)(Cc3ccccc3)CC2)[nH]n1	-0.56	·	-10	-8	-40	·	·	·	·	·	·	·
CCC(=O)c1ccc(OCc2ccc(C(=O)c3ccccc3)cc2)cc1	1.8	-3	-13	-22	-8	·	·	·	·	·	·	·
Cn1c(SCC(=O)Nc2cccc(F)c2)nc2c([nH]c3ccccc32)c1=O	-0.41	0	6	-19	5	·	·	·	·	·	·	·
CC(C)CCNC(=O)NC(=O)CSc1ncccn1	0.94	-5	7	-23	-7	·	·	·	·	·	·	·
O=C(NC(=S)Nc1ccccc1[N+](=O)[O-])c1ccccc1Cl	19*	·	11	-9	-41	·	?	0.034*	0.035	0.019*	0.03*	0.013*
O=C(Nc1ccc(Cl)c(Cl)c1)c1csc(-c2ccccc2)n1	·	8	-6	-22	4	3	·	·	·	·	·	·
CN1CCN(C(=S)NC(=O)c2ccc(-c3ccccc3)cc2)CC1	27*	-6	1	-18	-16	·	0.03*	0.065*	?	0.034*	0.036*	0.038*
Cc1ccc(N(CC(=O)NCCSc2ccccn2)S(=O)(=O)c2ccc(F)cc2)cc1	-4.2*	-3	9	-25	0	·	0.0067	0.005	0.026*	0.0069	?	0.01
CCOc1ccc(NC(=O)COC(=O)c2cccnc2)cc1	0.11	-2	-3	-24	5	3	·	·	·	·	·	·
Cc1c(N=C/C=C2\N(C)c3ccccc3C2(C)C)c(=O)n(-c2ccccc2)n1C	0.16	-8	21	0	12	2	·	·	·	·	·	·
O=C(NC(=S)Nc1cccc(NC(=S)NC(=O)c2ccco2)n1)c1ccco1	0.47	0	7	-9	4	·	·	·	·	·	·	·
Cc1ccc(S(=O)(=O)N2CCCCC2)cc1NC(=S)NC(=O)c1ccco1	22*	·	-1	-17	-22	·	0.0077	0.016*	0.028	0.013*	?	?
COc1ccc(-c2csc(NC(=O)c3cccs3)c2C(=O)O)cc1OC	-3.7*	-5	6	-19	0	·	0.0076	0.0065	0.036	0.0036	0.016*	0.012
COc1ccc(COc2ccsc2C(=O)Nc2ccc(Cl)cc2)cc1	·	11	-65	-26	-10	13	·	·	·	·	·	·
